Assay results: ChEMBL document CHEMBL4765446, “Synthesis of ticagrelor analogues belonging to 1,2,3-triazolo[4,5-d]pyrimidines and study of their antiplatelet and antibacterial activity” (2020)
In brackets after ≈: the same amount, converted by molar mass.

Key:
[1] = tested on: Plasma; assay: Antiplatelet activity in human platelet-rich plasma assessed as inhibition of ADP-induced platelet aggregation at 1.8 uM preincubated for 10 mins followed by ADP addition and measured for 10 mins by light transmission aggregometry relative to control; type: functional; conditions: time 20 min
How it was run: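 Citrated (3.2%) venous blood from drug-free healthy volunteers aged 20–40 years; PRP from 100 × g 15 min spin, adjusted to 250000/µl with autologous PPP (800 × g 15 min). Compound or vehicle (1% DMSO) preincubated 10 min, then stirring at 1200 rpm, 37 °C, and ADP 10 µM added. Aggregation followed 10 min; AUC expressed as fold-inhibition vs vehicle, mean ± S.D., n = 4–21 donors, Wilcoxon paired test.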

[2] = tested on: Staphylococcus aureus; assay: Antibacterial activity against methicillin-resistant Staphylococcus aureus BAA-1556 by broth microdilution method; type: functional
How it was run: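 Single colony from Brain Heart Infusion agar grown overnight in BHI broth, aerobic, 37 °C, 190 rpm. Diluted 100-fold in Mueller-Hinton broth, grown to exponential phase. About 5.10^5 CFU/ml then incubated with or without a range of concentrations, vehicle 1% DMSO. Growth read as OD600. MIC per EUCAST is the lowest concentration with no visible growth, i.e. ΔOD600 versus blank (medium + 1% DMSO) equal to zero.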

CCCSc1nc(N[C@@H]2C[C@H]2c2ccc(F)c(F)c2)c2nnn([C@@H]3C[C@H](O)[C@@H](O)[C@H]3O)c2n1
fold change (FC) [1]: 4.8 | MIC [2]: 25 µM (≈ 12 µg/mL)

CCCSc1nc(N[C@@H]2C[C@H]2c2ccccc2)c2nnn([C@@H]3C[C@H](OCCO)[C@@H](O)[C@H]3O)c2n1
fold change (FC) [1]: 3.1 | MIC [2]: > 200 µM

O[C@@H]1[C@H](O)[C@@H](O)C[C@H]1n1nnc2c(N[C@@H]3C[C@H]3c3ccc(F)c(F)c3)nc(Cl)nc21
fold change (FC) [1]: 1.1 | MIC [2]: > 200 µM

C[C@@H](O)CSc1nc(N[C@@H]2C[C@H]2c2ccc(F)c(F)c2)c2nnn([C@@H]3C[C@H](O)[C@@H](O)[C@H]3O)c2n1
fold change (FC) [1]: 6.2 | MIC [2]: > 200 µM

OCCCSc1nc(N[C@@H]2C[C@H]2c2ccc(F)c(F)c2)c2nnn([C@@H]3C[C@H](OCCO)[C@@H](O)[C@H]3O)c2n1
fold change (FC) [1]: 1 | MIC [2]: > 200 µM

C[C@H](O)CSc1nc(N[C@@H]2C[C@H]2c2ccc(F)c(F)c2)c2nnn([C@@H]3C[C@H](O)[C@@H](O)[C@H]3O)c2n1
fold change (FC) [1]: 2 | MIC [2]: > 200 µM

CCn1nnc2c(N[C@@H]3C[C@H]3c3ccc(F)c(F)c3)nc(SC)nc21
fold change (FC) [1]: 0.87 | MIC [2]: > 200 µM

CCCSc1nc(N[C@@H]2C[C@H]2c2ccc(F)c(F)c2)c2nnn(CC)c2n1
fold change (FC) [1]: 0.97 | MIC [2]: > 200 µM

CCCSc1nc(N[C@@H]2C[C@H]2c2ccc(F)c(F)c2)c2nnn(C)c2n1
fold change (FC) [1]: 1.08 | MIC [2]: > 200 µM

CCCSc1nc(NCCc2ccc(F)c(F)c2)c2nnn([C@@H]3C[C@H](OCCO)[C@@H](O)[C@H]3O)c2n1
fold change (FC) [1]: 1.1 | MIC [2]: > 200 µM

CC(O)CSc1nc(N[C@@H]2C[C@H]2c2ccc(F)c(F)c2)c2nnn([C@@H]3C[C@H](OCCO)[C@@H](O)[C@H]3O)c2n1 (stereo partly specified)
fold change (FC) [1]: 1.7 | MIC [2]: > 200 µM

CSc1nc(N[C@@H]2C[C@H]2c2ccc(F)c(F)c2)c2nnn(C)c2n1
fold change (FC) [1]: 0.94 | MIC [2]: > 200 µM

OCCCSc1nc(N[C@@H]2C[C@H]2c2ccc(F)c(F)c2)c2nnn([C@@H]3C[C@H](O)[C@@H](O)[C@H]3O)c2n1
fold change (FC) [1]: 2.7 | MIC [2]: > 200 µM

CCCSc1nc(N[C@@H]2C[C@H]2c2ccc(F)c(F)c2)c2nnn(C3CCCC3)c2n1
fold change (FC) [1]: 1 | MIC [2]: > 200 µM

CCCSc1nc(N)c2nnn([C@@H]3C[C@H](O)[C@@H](O)[C@H]3O)c2n1
fold change (FC) [1]: 1.1 | MIC [2]: > 200 µM

CCCSc1nc(N)c2nnn([C@@H]3C[C@H](OCCO)[C@@H](O)[C@H]3O)c2n1
fold change (FC) [1]: 1.1 | MIC [2]: > 200 µM

CCSc1nc(N[C@@H]2C[C@H]2c2ccc(F)c(F)c2)c2nnn(CC)c2n1
fold change (FC) [1]: 0.91 | MIC [2]: > 200 µM

CCCSc1nc(NC2CC2)c2nnn([C@@H]3C[C@H](OCCO)[C@@H](O)[C@H]3O)c2n1
fold change (FC) [1]: 2.6 | MIC [2]: > 200 µM

CCSc1nc(N[C@@H]2C[C@H]2c2ccc(F)c(F)c2)c2nnn(C)c2n1
fold change (FC) [1]: 0.97 | MIC [2]: > 200 µM

Nc1nc(SCCCO)nc2c1nnn2[C@@H]1C[C@H](O)[C@@H](O)[C@H]1O
fold change (FC) [1]: 1 | MIC [2]: > 200 µM

CC(O)CSc1nc(N)c2nnn([C@@H]3C[C@H](O)[C@@H](O)[C@H]3O)c2n1 (stereo partly specified)
fold change (FC) [1]: 1 | MIC [2]: > 200 µM

O[C@@H]1[C@H](O)[C@@H](O)C[C@H]1n1nnc2c(N[C@@H]3C[C@H]3c3ccc(F)c(F)c3)ncnc21
fold change (FC) [1]: 1 | MIC [2]: > 200 µM

CCCSc1nc(N[C@@H]2C[C@H]2c2ccc(F)c(F)c2)c2nnn([C@@H]3C[C@H](OCCO)[C@@H](O)[C@H]3O)c2n1 [TICAGRELOR]
fold change (FC) [1]: 4.3 | MIC [2]: 25 µM (≈ 13.1 µg/mL)
